How the values were obtained:
[1] = system: BRAF K601E CRC PDX tumors; experiment: Colorectal cancer PDX model; format: in vivo, NSG mice; details: vemurafenib 75mg/kg BID, PLX8394 50mg/kg BID
[2] = system: RAF-null MEFs expressing ARAF; experiment: ERK signaling in RAF-null MEFs expressing one RAF isoform; format: cell-based, Mouse; details: 1hr
In short: (§1)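 RAF-less MEFs came from Araflox/lox;Braflox/lox;Craflox/lox;RERT ert/ert MEFs. Doxycycline-inducible wild-type ARAF, BRAF or CRAF was transduced retrovirally without 4-OHT and selected with puromycin/hygromycin. Cells were then infected with Adeno-Cre (MOI 100) and cultured in 1 uM 4-OHT plus 50 ng/ml doxycycline. GFP-positive cells were sorted after 2 weeks. Loss of endogenous RAF and induced expression were confirmed by genomic PCR and Western blot.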

[3] = system: p61 BRAF V600E dimers; experiment: ERK signaling in SKBR3 cells ectopically expressing RAF proteins; format: cell-based; details: 1hr
In short: (§2)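 SKBR3 cells (DMEM/F12 + 10% FBS) were transfected the day after seeding (Lipofectamine 2000, DNA:lipid 1:3) with plasmids for the indicated RAF proteins or empty pcDNA3. After 24 h, RAF-transfected cells got 1 uM lapatinib to suppress endogenous RAF activity; vector cells got DMSO. Test compound was then added at increasing doses for 1 hr. Protein expression and phosphorylation were read by Western blot; 3–4 independent repeats.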

[4] = system: RAF-null MEFs expressing CRAF; experiment: ERK signaling in RAF-null MEFs expressing one RAF isoform; format: cell-based, Mouse; details: 1hr
In short: as §1

[5] = system: BRAF G466V PDX tumors; experiment: Colorectal cancer PDX model; format: in vivo, NSG mice; details: Cetuximab 50 mg/kg IP twice weekly, vemurafenib 75 mg/kg BID, PLX8394 50 mg/kg BID
[6] = system: NRAS Q61R activation of WT RAF dimers (SK-MEL-2); experiment: p-ERK Western blot, 1 hr drug treatment; format: cell-based; details: Homo sapiens, SK-MEL-2, read-out: IC50 for p-ERK in SK-MEL-2 cells
In short: (§3)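 SK-MEL-2 (RPMI, 10% FBS) or primary keratinocytes (Dermal Cell Basal Medium + keratinocyte growth kit) were exposed 1 hr to 0–30,000 nM compound (nine points, 10 to 30,000 nM). Lysates were Western blotted, and p-ERK/total ERK was quantified by densitometry and normalized to untreated cells. IC50 is the concentration giving 50% inhibition on the response curve; n=4, mean±s.d.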

[7] = system: RAF-null MEFs expressing BRAF; experiment: ERK signaling in RAF-null MEFs expressing one RAF isoform; format: cell-based, Mouse; details: 1hr
In short: as §1

[8] = PLX8394 concentration in tumor samples; format: in vivo, Mice; details: single dose of 50mg/kg (i.p.), A375 xenograft tumor tissue
In short: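 Melanoma xenograft tumours were collected at several time points after a single 50 mg/kg dose. Fresh tissue (50–150 mg) was snap-frozen in an ethanol–dry ice bath, homogenised and protein-precipitated. Samples were quantified by LC-MS/MS with an internal standard and a 15–50000 ng/mL calibration range. Standards were made by spiking untreated homogenate, and QC samples spanned the range.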

[9] = system: RAS-independent truncated CRAF (Cat C) homodimers; experiment: RAF dimer immunoprecipitation in 293H; format: cell-based; details: concentrations as high as 10uM
In short: (§4)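 293H cells with inducible NRAS Q61K co-expressed V5- and FLAG-tagged pairs: BRAF/BRAF, p61 BRAF/p61 BRAF, CRAF-V5/BRAF-FLAG, catC-V5/p61 BRAF-FLAG, CRAF/CRAF or catC/catC. Cells were exposed 1 hr to increasing test compound concentrations, and lysates were immunoprecipitated with anti-V5 agarose. Blots were probed with anti-V5/anti-FLAG. Pulled-down tagged proteins were quantified by densitometry, normalized to untreated cells and plotted as response curves; 3 independent repeats.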

[10] = system: Class 3 BRAF mutant heterodimers; experiment: RAF dimer immunoprecipitation in 293H cells; format: cell-based; details: 1hr, increasing doses
[11] = system: Class 2 BRAF mutant homodimers; experiment: RAF dimer immunoprecipitation in 293H cells; format: cell-based; details: 1hr, increasing doses
[12] = molecular target: RAS-independent BRAF dimers (p61 BRAF) (Homo sapiens, UniProt P15056); experiment: RAF dimer immunoprecipitation in 293H; format: cell-based; details: read-out: IC50 for decrease of dimer levels, p61 BRAF; 1hr; IP/Western blot
In short: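 293H cells carried doxycycline-inducible NRAS Q61K introduced by retrovirus. They were transfected with Lipofectamine 2000 (DNA:reagent 1:3) to co-express V5- and FLAG-tagged full-length BRAF or p61 BRAF pairs. Cells were exposed to increasing test-compound doses for 1 hr, then lysed, and lysates were immunoprecipitated with anti-V5 agarose (1:200). Blots were probed with anti-V5 and anti-FLAG. Pulled-down FLAG and V5 proteins were quantified by densitometry and normalised to untreated cells.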

[13] = system: WT RAS/RAF (primary keratinocytes); experiment: p-ERK Western blot, 1 hr drug treatment; format: cell-based; details: Keratinocyte, read-out: IC50 for p-ERK in keratinocytes
In short: as §3

[14] = system: A375 Xenograft tumors; experiment: ERK pathway inhibition in A375 xenograft tumors after a single dose; format: in vivo, Mice; details: single dose of 50mg/kg
[15] = system: CRAF knockout MEF cells; experiment: p-MEK/p-ERK in RAF knockout MEF cells; format: cell-based, Mouse; details: 1hr
In short: (§5)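 Wild-type control MEFs and ARAF, BRAF or CRAF knockout MEFs (from a conditional RAF knockout line) were exposed 1 hr to increasing test compound concentrations. Western blot measured p-MEK, MEK, p-ERK and ERK. p-MEK/MEK and p-ERK/ERK were quantified by densitometry, normalized to untreated cells and plotted as response curves (mean±s.d.). Cellular experiments were repeated at least three times.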

[16] = system: p61 WT BRAF dimers; experiment: ERK signaling in SKBR3 cells ectopically expressing RAF proteins; format: cell-based; details: 1hr
In short: as §2

[17] = system: p61 BRAF V600E homodimers (SK-MEL-239 C4); experiment: p-ERK Western blot, 1 hr drug treatment; format: cell-based
In short: (§6)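 SK-MEL-239 and SK-MEL-239 C4 cells (DMEM, glutamine, antibiotics, 10% FBS) were exposed 1 hr to 0–30,000 nM test compound (0,10,30,100,300,1000,3000,10,000, 30,000 nM). Whole-cell lysates were Western blotted, and p-ERK/total ERK was quantified by densitometry and normalized to untreated cells. IC75 is the concentration giving 75% inhibition on the response curve; 4 independent repeats, mean±s.d.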

[18] = system: Class 1 (BRAF V600 mutants) monomers (A375, SK-MEL-239 and MDST-8); experiment: ERK signaling in a panel of cell lines, 1 hour; format: cell-based
[19] = system: BRAF V600E monomers (SK-MEL-239); experiment: p-ERK Western blot, 1 hr drug treatment; format: cell-based; details: p-ERK/total ERK by densitometry, calculated from the curves in Figure 1
In short: as §6

[20] = system: HeLa cells (WT RAS and RAF) with BRAF overexpression; experiment: ERK signaling in HeLa cells stably expressing RAF; format: cell-based; details: 1hr
[21] = system: BRAF knockout MEF cells; experiment: p-MEK/p-ERK in RAF knockout MEF cells; format: cell-based, Mouse; details: 1hr
In short: as §5

[22] = system: RAS-dependent ARAF homo-or heterodimers; experiment: RAF dimer immunoprecipitation in 293H; format: cell-based; details: 1hr
[23] = molecular target: BRAF/CRAF dimers (Homo sapiens, UniProt P04049); experiment: RAF dimer immunoprecipitation in 293H; format: cell-based
Chain of BRAF/CRAF dimers (P04049 whole entry): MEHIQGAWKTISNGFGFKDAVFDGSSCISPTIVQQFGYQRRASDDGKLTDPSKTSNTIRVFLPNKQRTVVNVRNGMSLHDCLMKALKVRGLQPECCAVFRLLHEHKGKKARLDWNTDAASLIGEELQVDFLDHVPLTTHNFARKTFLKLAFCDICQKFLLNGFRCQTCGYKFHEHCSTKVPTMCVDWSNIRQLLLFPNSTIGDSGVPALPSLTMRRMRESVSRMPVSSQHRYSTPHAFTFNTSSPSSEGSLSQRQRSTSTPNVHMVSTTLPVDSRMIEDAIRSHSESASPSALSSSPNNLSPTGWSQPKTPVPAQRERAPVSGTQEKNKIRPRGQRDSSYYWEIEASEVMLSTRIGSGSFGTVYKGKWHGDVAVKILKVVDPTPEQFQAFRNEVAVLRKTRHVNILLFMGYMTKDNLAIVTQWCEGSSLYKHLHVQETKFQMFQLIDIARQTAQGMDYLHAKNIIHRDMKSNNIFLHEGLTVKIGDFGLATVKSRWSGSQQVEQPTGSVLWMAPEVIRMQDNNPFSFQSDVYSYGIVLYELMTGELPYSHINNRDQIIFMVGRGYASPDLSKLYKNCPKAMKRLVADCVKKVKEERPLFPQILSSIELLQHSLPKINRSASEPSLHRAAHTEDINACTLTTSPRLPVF
In short: as §4

[24] = system: Class 3 mutants (H508 and H1666); experiment: ERK signaling in a panel of cell lines, 1 hour; format: cell-based
[25] = system: BRAF V600E monomers; experiment: ERK signaling in SKBR3 cells ectopically expressing RAF proteins; format: cell-based; details: 1hr
In short: as §2

[26] = system: HeLa cells (WT RAS and RAF) with CRAF overexpression; experiment: ERK signaling in HeLa cells stably expressing RAF; format: cell-based; details: 1hr
[27] = molecular target: RAS-dependent full length BRAF/BRAF dimers (Homo sapiens, UniProt P15056); experiment: RAF dimer immunoprecipitation in 293H; format: cell-based
[28] = system: Class 2 BRAF mutants (SK-MEL-239 C4, SK-MEL-246, JVM-3, and 22RV1); experiment: ERK signaling in a panel of cell lines, 1 hour; format: cell-based
[29] = Tolerability in nude mice; format: in vivo; details: doses up to 100mg/kg daily
[30] = molecular target: RAS-dependent full length CRAF dimers (Homo sapiens, UniProt P04049); experiment: RAF dimer immunoprecipitation in 293H; format: cell-based; details: concentrations as high as 10uM
Chain of RAS-dependent full length CRAF dimers (P04049 whole entry): as above
Chain of RAS-dependent full length CRAF dimers (P04049 whole entry): as above
In short: as §4

[31] = system: activated CRAF homodimers; experiment: ERK signaling in SKBR3 cells ectopically expressing RAF proteins; format: cell-based; details: 1hr
In short: as §2

[32] = system: WT RAF driven by either WT or mutant RAS (A549, SK-MEL-285, BEAS-2B and melanocytes); experiment: ERK signaling in a panel of cell lines, 1 hour; format: cell-based
In short: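 Cells cultured as follows: SK-MEL-285 in RPMI with 10% FBS; BEAS-2B in BEBM medium; primary melanocytes in Dermal cell basal medium with melanocyte growth kit; A549 in DMEM with glutamine, antibiotics and 10% FBS. Pathway status read by Western blot for p-MEK1/2, p-ERK1/2, MEK1/2 and ERK1/2 (primary 1:1,000; HRP secondary 1:5,000). Cellular experiments repeated at least three times.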

[33] = system: ARAF knockout MEF cells; experiment: p-MEK/p-ERK in RAF knockout MEF cells; format: cell-based, Mouse; details: 1hr
In short: as §5

[34] = system: A375 cells with overexpression of BRAF V600E; experiment: A375 xenograft with doxycycline-induced BRAF V600E overexpression; format: in vivo, nude mice; details: vemurafenib 75mg/kg BID, PLX8394 50mg/kg BID
In short: (§7)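 A375 cells carrying a retroviral tet-regulated BRAF V600E or NRAS Q61K construct (kept in 50 ug/ml hygromycin and 0.2 ug/ml puromycin). 5 million cells were injected s.c. into nude mice fed doxycycline food. At 100 mm3, mice stayed on doxycycline food and received vehicle, reference RAF inhibitor 75 mg/kg BID or test compound 50 mg/kg BID. Tumour size was tracked (n=5; mean±s.d.; two-tailed unpaired t-test).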

[35] = system: A375 cells with NRAS Q61K expression; experiment: A375 xenograft with doxycycline-induced NRAS Q61K; format: in vivo, nude mice; details: vemurafenib 75mg/kg BID, PLX8394 50mg/kg BID
In short: as §7

## O=C(c1c(F)ccc(NS(=O)(=O)N2CC[C@@H](F)C2)c1F)c1c[nH]c2ncc(-c3cnc(C4CC4)nc3)cc12 [PLX8394]
[1]
  tumor growth response, single RAF inhibitor: partially inhibited
[2]
  effect on ERK signaling, cells expressing only ARAF: activated
[3]
  doses required to inhibit p61 BRAF V600E dimers: 100 to 300 nM
[4]
  effect on ERK signaling, cells expressing only CRAF: activated
[5]
  response of ERK signaling and tumor growth: insensitive
[6]
  IC50: > 20000 nM
[7]
  effect on ERK signaling, cells expressing only BRAF: inhibited
[8]
  time of highest drug concentrations in melanoma xenografts: 7 h
[9]
  effect on truncated CRAF (Cat C) homodimer levels: no effect
[10]
  disruption of Class 3 BRAF mutant heterodimers: disrupts
[11]
  disruption of Class 2 BRAF mutant homodimers: disrupts
[12]
  IC50: 100 to 300 nM
[13]
  IC50: > 20000 nM
[14]
  time of maximum inhibition of signaling after dosing: 2 to 7 h
  time of return of signaling to baseline: ≤ 24 h
[15]
  effect on ERK signaling, CRAF-knockout: inhibited signaling
[16]
  doses required to inhibit p61 WT BRAF dimers: 300 to 1000 nM
[17]; 1 hr, p-ERK/total ERK by densitometry, calculated from the curves in Figure 1
  IC75 of p-ERK in SK-MEL-239 C4: 158 nM
[17]; SK-MEL-239 C4, 1 hr
  concentration that inhibits p61 dimers: 100~300 nM
[18]
  concentrations inhibiting ERK signaling driven by Class 1 monomers: 30 to 100 nM
[19]
  IC75 of p-ERK in SK-MEL-239: 39 nM
[20]
  effect on ERK signaling, BRAF overexpression: sensitized ERK signaling to inhibition
[21]
  effect on ERK signaling, BRAF knocked out: induced ERK signaling
[22]
  disruption of ARAF homo- or heterodimers: didn’t disrupt
[23]
  IC50: 100 to 300 nM
[24]
  concentrations inhibiting Class 3 mutants driven signaling: 1 to 10 µM
[25]
  doses required to inhibit BRAF V600E monomers: 30 to 100 nM
[26]
  effect on ERK signaling, CRAF overexpression: activated the pathway
[27]
  IC50: 100 to 300 nM
[27]; 1uM, 293H cells
  time to reduction in BRAF-containing dimers after drug treatment: ≤ 15 min
[28]
  concentrations inhibiting ERK signaling in cells expressing Class 2 BRAF mutants: 100 to 1000 nM
[29]
  tolerability: well tolerated
[30]
  effect on full length CRAF dimer levels: no effect
[31]
  effect on ERK signaling in cells with activated CRAF homodimers: activated ERK signaling
[32]
  effect on ERK signaling in cells with WT RAF: almost no effect on ERK signaling or caused slight activation
[33]
  effect on ERK signaling, ARAF knockout: minimal effects
[34]
  response of ERK signaling and tumor growth, BRAF V600E amplified: sensitive

## CCCS(=O)(=O)Nc1ccc(F)c(C(=O)c2c[nH]c3ncc(-c4ccc(Cl)cc4)cc23)c1F [vemurafenib, reference compound]
[1]
  tumor growth response, single RAF inhibitor: insensitive
[2]
  effect on ERK signaling, cells expressing only ARAF: activated ERK signaling
[4]
  effect on ERK signaling, cells expressing only CRAF: activated ERK signaling
[5]
  response of ERK signaling and tumor growth: insensitive
[7]
  effect on ERK signaling, cells expressing only BRAF: activated ERK signaling
[35]
  response of ERK signaling and tumor growth, mutant NRAS: resistance
[34]
  response of ERK signaling and tumor growth, BRAF V600E amplified: resistance

Reference: publication PMC6404779 (Nature medicine, 2018)
